Data from ChEMBL document CHEMBL5360562 (Eur J Med Chem, 2023).
Converted amounts (≈) assume the structure as drawn.

Legend:
Acinetobacter baumannii [1] = test: Antibacterial activity against Acinetobacter baumannii AB967 assessed as reduction in bacterial growth incubated for 16 hrs by broth microdilution method; type: functional
Procedure, shortened: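 Six-hour CAMHB day cultures were diluted to 5×10^5 CFU/mL in CAMHB and dosed from DMSO stocks. Two-fold serial dilutions were made in broth, with a medium-only blank. Plates were incubated stationary at 37 °C for 16 h and read at OD600. The MIC was the lowest concentration giving <10% growth versus the positive control.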

Acinetobacter baumannii [2] = test: Antibacterial activity against Acinetobacter baumannii AB3785 assessed as reduction in bacterial growth incubated for 16 hrs by broth microdilution method; type: functional
Acinetobacter baumannii [3] = test: Antibacterial activity against Acinetobacter baumannii AB4498 assessed as reduction in bacterial growth incubated for 16 hrs by broth microdilution method; type: functional
Acinetobacter baumannii [4] = test: Antibacterial activity against Acinetobacter baumannii AB5711 assessed as reduction in bacterial growth incubated for 16 hrs by broth microdilution method; type: functional
Pseudomonas aeruginosa = test: Antibacterial activity against Pseudomonas aeruginosa PAO1 assessed as inhibition of bacterial growth incubated for 16 hrs by broth microdilution method; type: functional
Procedure, shortened: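 Standalone MIC by broth microdilution. 6 h day cultures in cation-adjusted Mueller-Hinton broth (CAMHB) diluted to 5×10^5 CFU/mL. Compound added from 10 mM DMSO stock to 200 μM (highest concentration), then twofold serial dilution. Incubated stationary at 37 °C for 16 h. OD600 read; MIC is lowest concentration with <10% growth versus positive control.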

Acinetobacter baumannii [5] = test: Antibacterial activity against Acinetobacter baumannii AB5075 assessed as reduction in bacterial growth incubated for 16 hrs by broth microdilution method; type: functional
Acinetobacter baumannii [6] = test: Potentiation of Clarithromycin antibacterial activity against Acinetobacter baumannii AB5075 assessed as clarithromycin MIC at 30 uM incubated for 16 hrs by broth microdilution method; type: functional
Acinetobacter baumannii [7] = test: Potentiation of Clarithromycin antibacterial activity against Acinetobacter baumannii AB5075 assessed as clarithromycin MIC at 7.5 uM incubated for 16 hrs by broth microdilution method; type: functional
Acinetobacter baumannii [8] = test: Potentiation of Clarithromycin antibacterial activity against Acinetobacter baumannii AB5075 assessed as clarithromycin MIC at 5 uM incubated for 16 hrs by broth microdilution method; type: functional
Acinetobacter baumannii [9] = test: Potentiation of Clarithromycin antibacterial activity against Acinetobacter baumannii AB5075 assessed as fold reduction in clarithromycin MIC at 30 uM incubated for 16 hrs by broth microdilution method; type: functional
Procedure, shortened: (§1)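 Checkerboard-style potentiation by broth microdilution. 6 h day cultures in CAMHB diluted to 5×10^5 CFU/mL. Adjuvant added from 10 mM DMSO stock at fixed concentration throughout. […] Controls: antibiotic alone, adjuvant alone, media only. Incubated stationary at 37 °C for 16 h. MIC is lowest concentration with no visible growth; fold reduction taken against the antibiotic-alone lane.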

Acinetobacter baumannii [10] = test: Potentiation of Clarithromycin antibacterial activity against Acinetobacter baumannii AB5075 assessed as fold reduction in clarithromycin MIC at 7.5 uM incubated for 16 hrs by broth microdilution method; type: functional; procedure, shortened: as §1
Acinetobacter baumannii [11] = test: Potentiation of Clarithromycin antibacterial activity against Acinetobacter baumannii AB5075 assessed as fold reduction in clarithromycin MIC at 5 uM incubated for 16 hrs by broth microdilution method; type: functional; procedure, shortened: as §1
Acinetobacter baumannii [12] = test: Potentiation of Clarithromycin antibacterial activity against Acinetobacter baumannii AB5075 assessed as reduction in clarithromycin MIC at 20 uM incubated for 16 hrs by broth microdilution method; type: functional
Acinetobacter baumannii [13] = test: Potentiation of Clarithromycin antibacterial activity against Acinetobacter baumannii AB5075 assessed as clarithromycin MIC at 10 uM incubated for 16 hrs by broth microdilution method; type: functional
Acinetobacter baumannii [14] = test: Potentiation of Clarithromycin antibacterial activity against Acinetobacter baumannii AB5075 assessed as fold reduction in clarithromycin MIC at 10 uM incubated for 16 hrs by broth microdilution method; type: functional; procedure, shortened: as §1
[15] = Antiproliferative against human HepG2 cells assessed as reduction in cell viability incubated for 24 hrs by XTT assay; type: toxicity, cell-based
[16] = Therapeutic index, ratio of IC50 for antiproliferative against human HepG2 cells assessed as reduction in cell viability to MIC for potentiation of Clarithromycin antibacterial activity against Acinetobacter baumannii […] assessed as clarithromycin MIC; type: toxicity, cell-based; settings: read-out: TI
Acinetobacter baumannii [17] = test: Potentiation of Clarithromycin antibacterial activity against Acinetobacter baumannii AB5075 assessed as clarithromycin MIC at 2.5 uM incubated for 16 hrs by broth microdilution method; type: functional
Acinetobacter baumannii [18] = test: Potentiation of Clarithromycin antibacterial activity against Acinetobacter baumannii AB5075 assessed as clarithromycin MIC at 1.5 uM incubated for 16 hrs by broth microdilution method; type: functional; procedure, shortened: as §1
Acinetobacter baumannii [19] = test: Potentiation of Clarithromycin antibacterial activity against Acinetobacter baumannii AB5075 assessed as fold reduction in clarithromycin MIC at 1.5 uM incubated for 16 hrs by broth microdilution method; type: functional
Acinetobacter baumannii [20] = test: Potentiation of Clarithromycin antibacterial activity against Acinetobacter baumannii AB967 assessed as clarithromycin MIC at 10 uM incubated for 16 hrs by broth microdilution method; type: functional
Acinetobacter baumannii [21] = test: Potentiation of Clarithromycin antibacterial activity against Acinetobacter baumannii AB3560 assessed as clarithromycin MIC at 10 uM incubated for 16 hrs by broth microdilution method; type: functional
Acinetobacter baumannii [22] = test: Potentiation of Clarithromycin antibacterial activity against Acinetobacter baumannii AB3785 assessed as clarithromycin MIC at 10 uM incubated for 16 hrs by broth microdilution method; type: functional
Acinetobacter baumannii [23] = test: Potentiation of Clarithromycin antibacterial activity against Acinetobacter baumannii AB4498 assessed as clarithromycin MIC at 10 uM incubated for 16 hrs by broth microdilution method; type: functional
Acinetobacter baumannii [24] = test: Potentiation of Clarithromycin antibacterial activity against Acinetobacter baumannii AB5674 assessed as clarithromycin MIC at 10 uM incubated for 16 hrs by broth microdilution method; type: functional
Acinetobacter baumannii [25] = test: Potentiation of Clarithromycin antibacterial activity against Acinetobacter baumannii AB5711 assessed as clarithromycin MIC at 10 uM incubated for 16 hrs by broth microdilution method; type: functional
Acinetobacter baumannii [26] = test: Potentiation of Azithromycin antibacterial activity against Acinetobacter baumannii AB5075 assessed as azithromycin MIC at 30 uM incubated for 16 hrs by broth microdilution method; type: functional
Acinetobacter baumannii [27] = test: Potentiation of Azithromycin antibacterial activity against Acinetobacter baumannii AB5075 assessed as azithromycin MIC at 20 uM incubated for 16 hrs by broth microdilution method; type: functional
Acinetobacter baumannii [28] = test: Potentiation of Azithromycin antibacterial activity against Acinetobacter baumannii AB5075 assessed as azithromycin MIC at 10 uM incubated for 16 hrs by broth microdilution method; type: functional
Acinetobacter baumannii [29] = test: Potentiation of Azithromycin antibacterial activity against Acinetobacter baumannii AB5075 assessed as azithromycin MIC at 7.5 uM incubated for 16 hrs by broth microdilution method; type: functional
Acinetobacter baumannii [30] = test: Potentiation of erythromycin antibacterial activity against Acinetobacter baumannii AB5075 assessed as erythromycin MIC at 30 uM incubated for 16 hrs by broth microdilution method; type: functional
Acinetobacter baumannii [31] = test: Potentiation of erythromycin antibacterial activity against Acinetobacter baumannii AB5075 assessed as erythromycin MIC at 20 uM incubated for 16 hrs by broth microdilution method; type: functional
Acinetobacter baumannii [32] = test: Potentiation of erythromycin antibacterial activity against Acinetobacter baumannii AB5075 assessed as erythromycin MIC at 10 uM incubated for 16 hrs by broth microdilution method; type: functional
Acinetobacter baumannii [33] = test: Potentiation of erythromycin antibacterial activity against Acinetobacter baumannii AB5075 assessed as erythromycin MIC at 7.5 uM incubated for 16 hrs by broth microdilution method; type: functional
Acinetobacter baumannii [34] = test: Potentiation of rifampicin antibacterial activity against Acinetobacter baumannii AB5075 assessed as rifampicin MIC at 30 uM incubated for 16 hrs by broth microdilution method; type: functional
Acinetobacter baumannii [35] = test: Potentiation of rifampicin antibacterial activity against Acinetobacter baumannii AB5075 assessed as rifampicin MIC at 20 uM incubated for 16 hrs by broth microdilution method; type: functional
Acinetobacter baumannii [36] = test: Potentiation of rifampicin antibacterial activity against Acinetobacter baumannii AB5075 assessed as rifampicin MIC at 10 uM incubated for 16 hrs by broth microdilution method; type: functional
Acinetobacter baumannii [37] = test: Potentiation of rifampicin antibacterial activity against Acinetobacter baumannii AB5075 assessed as rifampicin MIC at 7.5 uM incubated for 16 hrs by broth microdilution method; type: functional
Procedure, shortened: (§2)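 A. baumannii AB5075 6 h day cultures in CAMHB subcultured to 5×10^5 CFU/mL; adjuvant added from 10 mM DMSO stock at fixed concentration, then rifampicin (DMSO) twofold serially diluted in adjuvant-containing broth. Antibiotic-alone and adjuvant-alone control lanes.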

Acinetobacter baumannii [38] = test: Potentiation of rifampicin antibacterial activity against Acinetobacter baumannii AB5075 assessed as rifampicin MIC at 5 uM incubated for 16 hrs by broth microdilution method; type: functional; procedure, shortened: as §2
Acinetobacter baumannii [39] = test: Potentiation of rifampicin antibacterial activity against Acinetobacter baumannii AB5075 assessed as fold reduction in rifampicin MIC at 10 uM incubated for 16 hrs by broth microdilution method; type: functional
[40] = Stability of compound in human plasma assessed as parent compound remaining measured at 4 hrs; type: ADME, cell-free
Procedure, shortened: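 Compound at 20 μM final in human plasma (from 10 mM DMSO stock), 37 °C; aliquots at 0, 30, 60, 120, 240 min quenched in internal standard in 1:1 ACN/MeOH, centrifuged, supernatant analysed by UPLC-MRM. Peak-area ratio to internal standard expressed as % parent remaining relative to 0 min; half-life calculated.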

[41] = Metabolic stability in human liver microsomes assessed as parent compound remaining in presence of NADPH measured at 1 hr by UV-UPLC analysis; type: ADME, Microsome
Acinetobacter baumannii [42] = test: Potentiation of Clarithromycin antibacterial activity against Acinetobacter baumannii AB5075 assessed as clarithromycin MIC at 15 uM incubated for 16 hrs by broth microdilution method; type: functional
Acinetobacter baumannii [43] = test: Potentiation of Clarithromycin antibacterial activity against Acinetobacter baumannii AB5075 assessed as fold reduction in clarithromycin MIC at 15 uM incubated for 16 hrs by broth microdilution method; type: functional

CC[C@H]1OC(=O)[C@H](C)[C@@H](O[C@H]2C[C@@](C)(OC)[C@@H](O)[C@H](C)O2)[C@H](C)[C@@H](O[C@@H]2O[C@H](C)C[C@H](N(C)C)[C@H]2O)[C@](C)(OC)C[C@@H](C)C(=O)[C@H](C)[C@@H](O)[C@]1(C)O [CLARITHROMYCIN]
MIC (Acinetobacter baumannii [1]): 16 µg/mL (≈ 21.4 µM) | MIC (Acinetobacter baumannii [2]): 64 µg/mL (≈ 85.6 µM) | MIC (Acinetobacter baumannii [3]): 64 µg/mL (≈ 85.6 µM) | MIC (Acinetobacter baumannii [4]): 64 µg/mL (≈ 85.6 µM) | MIC (Pseudomonas aeruginosa): > 200 µM

Cl.Cl.Nc1nc(-c2cc(F)cc(NC(=O)Nc3cc(F)cc(-c4c[nH]c(N)n4)c3)c2)c[nH]1
MIC (Acinetobacter baumannii [5]): > 200 µM | MIC (Acinetobacter baumannii [6]): ≤ 0.062 µg/mL | MIC (Acinetobacter baumannii [7]): 0.25 µg/mL | MIC (Acinetobacter baumannii [8]): 0.5 µg/mL | fold change (FC) (Acinetobacter baumannii [9]): >=512 | fold change (FC) (Acinetobacter baumannii [10]): 128 | fold change (FC) (Acinetobacter baumannii [11]): 64 | fold change (FC) (Acinetobacter baumannii [12]): >=512 | MIC (Acinetobacter baumannii [12]; Acinetobacter baumannii, AB5075): ≤ 0.062 µg/mL | MIC (Acinetobacter baumannii [13]): 0.125 µg/mL | fold change (FC) (Acinetobacter baumannii [14]): 256 | IC50 at 24 h [15]: > 256 µg/mL | selectivity ratio [16]: > 353 | MIC (Acinetobacter baumannii [17]): 1 µg/mL | MIC (Acinetobacter baumannii [18]): 2 µg/mL | fold change (FC) (Acinetobacter baumannii [19]): 16 | MIC (Acinetobacter baumannii [20]): ≤ 0.062 µg/mL | MIC (Acinetobacter baumannii [21]): ≤ 0.062 µg/mL | MIC (Acinetobacter baumannii [22]): ≤ 0.062 µg/mL | MIC (Acinetobacter baumannii [23]): ≤ 0.062 µg/mL | MIC (Acinetobacter baumannii [24]): ≤ 0.062 µg/mL | MIC (Acinetobacter baumannii [25]): 0.125 µg/mL | MIC (Acinetobacter baumannii [26]): 0.5 µg/mL | MIC (Acinetobacter baumannii [27]): 1 µg/mL | MIC (Acinetobacter baumannii [28]): 1 µg/mL | MIC (Acinetobacter baumannii [29]): 2 µg/mL | MIC (Acinetobacter baumannii [30]): 0.125 µg/mL | MIC (Acinetobacter baumannii [31]): 0.25 µg/mL | MIC (Acinetobacter baumannii [32]): 0.25 µg/mL | MIC (Acinetobacter baumannii [33]): 1 µg/mL | MIC (Acinetobacter baumannii [34]): 0.003 µg/mL | MIC (Acinetobacter baumannii [35]): 0.007 µg/mL | MIC (Acinetobacter baumannii [36]): 0.031 µg/mL | MIC (Acinetobacter baumannii [37]): 0.06 µg/mL | MIC (Acinetobacter baumannii [38]): 0.25 µg/mL | fold change (FC) (Acinetobacter baumannii [39]): 32 | Stability [40]: > 95% | Stability [41]: 86%

Nc1nc(-c2ccc(NC(=O)Nc3cc(Br)cc(Br)c3)cc2)c[nH]1
MIC (Acinetobacter baumannii [5]): 50 µM (≈ 22.6 µg/mL) | MIC (Acinetobacter baumannii [7]): 0.25 µg/mL | MIC (Acinetobacter baumannii [8]): 4 µg/mL | fold change (FC) (Acinetobacter baumannii [10]): 128 | fold change (FC) (Acinetobacter baumannii [11]): 8 | MIC (Acinetobacter baumannii [42]): 0.125 µg/mL | fold change (FC) (Acinetobacter baumannii [43]): 256 | IC50 at 24 h [15]: 23.2 µg/mL (≈ 51.4 µM) | selectivity ratio [16]: 6.3 | Stability [40]: 89% | Stability [41]: 54%
